From ChEMBL document CHEMBL4376902, “CN128: A New Orally Active Hydroxypyridinone Iron Chelator” (J Med Chem, 2020)

How the values were obtained:
[1] = Binding affinity to Co2+ ion assessed as affinity constant by spectrophotometric titration method
[2] = Binding affinity to Ni2+ ion assessed as pM value by spectrophotometric titration method
[3] = Drug metabolism in rat liver microsomes assessed as glucuronidation incubated for 1 hr relative to deferiprone; type: ADME, Microsome
How it was run: (§1)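 Compound incubated 1 h with rat or human liver microsomes, n = 4, mean ± SD. Glucuronide formed given as percentage of total chelator added. Oxidative metabolism assessed separately.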

[4] = Binding affinity to Al3+ ion assessed as affinity constant by spectrophotometric titration method
[5] = Binding affinity to Fe2+ ion assessed as affinity constant by spectrophotometric titration method
How it was run: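 Automated spectrophotometric titration with 0.1 M KOH in 0.1 pH steps, 3 min equilibration per step, 50 mm cuvette, iron complexes at ca. 40 µM. Titrated in competition with metal hydrolysis species up to pH 12.0. Hydrolysis constants taken from critical compilations. Iron spectra fitted over 400–700 nm.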

[6] = Toxicity in Sprague-Dawley rat assessed as induction of histopathological changes in pancreas at 25 to 116 mg/kg, po dosed daily for 4 weeks during chronic 4 week toxicity test; type: organism-based; settings: in vivo, 672 h
[7] = Toxicity in Sprague-Dawley rat assessed as induction of histopathological changes in bone marrow at 25 to 116 mg/kg, po dosed daily for 4 weeks and measured after additional 4 weeks period in absence of drug; type: organism-based; settings: in vivo, 672 h
[8] = Toxicity in Sprague-Dawley rat assessed as induction of histopathological changes in bone marrow at 25 to 116 mg/kg, po dosed daily for 4 weeks during chronic 4 week toxicity test; type: organism-based; settings: in vivo, 672 h
[9] = Drug metabolism in human liver microsomes assessed as glucuronidation incubated for 1 hr relative to deferiprone; type: ADME, Microsome; how it was run: as §1

For `Cc1c(O)c(O)cc[n+]1[C@@H](CO)Cc1ccccc1.[Cl-]`, the log K [1] was 6.6, the pM [2] was 6.17 and the Drug metabolism [3] was “Metabolite_Detected”. For the same compound, the K [4] was 13 pM, the log K [4] was 12.2 and the K [5] was 6.22 pM. The log K [5] was 7.32, the Activity [6] was “Toxic” and the Activity [7] was “Non-Toxic”. For the same compound, the Activity [8] was “Toxic” and the Drug metabolism [9] was “Metabolite_Detected”.
